IC50 data for 8 molecules are collected here from ChEMBL document CHEMBL6120993, “Cardenolides in Asclepias syriaca Seeds: Exploring the Legacy of Tadeus Reichstein” (J Nat Prod, 2025).

Test [1] is described as follows: Inhibition of porcine sodium/potassium-ATPase incubated for 20 mins by Spectrophotometric analysis. Also on record: species or system Sus scrofa domesticus. The essentials:
(§1)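 Enzyme was porcine cerebral cortex Na+/K+-ATPase or dissected Oncopeltus fasciatus neural tissue. Six-point 1/10 series (5 × 10⁻³ to 5 × 10⁻⁸ M, in 20% DMSO/H2O) was diluted 1:5 into Tris-buffered ATP, NaCl, KCl, MgCl2 and enzyme, then held 20 min at 37 °C with shaking. SDS stop; Taussky–Shorr phosphate read at 700 nm. KCl-free background contained 10 mM ouabain. Technical triplicates; ouabain reference; 4-parameter logistic mixed model gave IC50.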

Test [2] is described as follows: Inhibition of seed bug sodium/potassium-ATPase incubated for 20 mins by Spectrophotometric analysis. The arrangement: species or system Oncopeltus fasciatus. In outline: as §1

In general, IC50 refers to the concentration that gives 50% inhibition. A higher IC50 goes with a need for much substance. In the case of `C[C@@H]1C[C@@H](O[C@@H]2O[C@H](CO)[C@@H](O)[C@H](O)[C@H]2O)[C@]2(O)O[C@@H]3C[C@@]4(C)[C@@H](C[C@@H]5O[C@]56[C@@H]4[C@H](O)[C@H](O)[C@]4(C)[C@@H](C5=CC(=O)OC5)CC[C@@]46O)C[C@H]3O[C@@H]2O1`, the values for the IC50 in test [1] and in test [2] were 2.2 µM and 1960 µM, respectively.

Turning to `C[C@H]1O[C@@H](O[C@H]2CC[C@@]3(C)[C@H](C2)C[C@@H]2O[C@]24[C@@H]3C[C@@H](O)[C@]2(C)[C@@H](C3=CC(=O)OC3)CC[C@@]24O)[C@H](O)[C@H](O)[C@@H]1O`, the values for the IC50 in test [1] and in test [2] were 1.4 µM and 1080 µM, respectively.

As to `C[C@H]1O[C@@H](O[C@H]2CC[C@@]3(C)[C@H](C2)C[C@@H]2O[C@]24[C@@H]3CC[C@]2(C)[C@@H](C3=CC(=O)OC3)CC[C@]42O)[C@H](O)[C@H](O)[C@@H]1O[C@@H]1O[C@H](CO)[C@@H](O)[C@H](O)[C@H]1O`, the values for the IC50 in test [1] and in test [2] were 1.1 µM and 830 µM, respectively.

For the molecule `C[C@H]1O[C@@H](O[C@H]2CC[C@@]3(C)[C@H](C2)C[C@@H]2O[C@]24[C@@H]3C[C@@H](O)[C@]2(C)[C@@H](C3=CC(=O)OC3)CC[C@@]24O)[C@H](O)[C@H](O)[C@@H]1O[C@@H]1O[C@H](CO)[C@@H](O)[C@H](O)[C@H]1O`, the figures for the IC50 in test [1] and in test [2] were 1.4 µM and 1040 µM, respectively.

Consider `C[C@@H]1C[C@@]2(N=CCS2)[C@]2(O)O[C@@H]3C[C@@]4(C)[C@@H](C[C@@H]5O[C@]56[C@@H]4[C@H](O)C(=O)[C@]4(C)[C@@H](C5=CC(=O)OC5)CC[C@]64O)C[C@H]3O[C@@H]2O1`, for which the IC50 in test [1] is 0.9 µM; in test [2], 220 µM.

Turning to `C[C@@H]1O[C@@H](O[C@H]2C[C@@H](O)[C@]3(CO)[C@H]4[C@H](O)C[C@]5(C)[C@@H](C6=CC(=O)OC6)CC[C@]5(O)[C@@H]4CC[C@]3(O)C2)[C@H](O)[C@H](O)[C@H]1O` [OUABAIN], the IC50 in test [1] was 0.7 µM; in test [2], 2100 µM.

As for `C[C@@H]1C[C@@H](O[C@@H]2O[C@H](CO)[C@@H](O)[C@H](O)[C@H]2O)[C@]2(O)O[C@@H]3C[C@@]4(C)[C@@H](C[C@@H]5O[C@]56[C@@H]4[C@H](O)C(=O)[C@]4(C)[C@@H](C5=CC(=O)OC5)CC[C@]64O)C[C@H]3O[C@@H]2O1`, the concentration for half-maximal inhibition (IC50) in test [1] was 0.9 µM; in test [2], 640 µM.

As for `C[C@H]1O[C@@H](O[C@H]2CC[C@@]3(C)[C@@H](CC[C@@H]4[C@@H]3C[C@@H](O)[C@]3(C)[C@@H](C5=CC(=O)OC5)CC[C@]43O)C2)[C@H](O)[C@H](O)[C@@H]1O[C@@H]1O[C@H](CO)[C@@H](O)[C@H](O)[C@H]1O`, the concentration for half-maximal inhibition (IC50) in test [1] was determined as 1.1 µM; in test [2], 220 µM.
